Molecules are shown by their SMILES.

We go through 2 molecules from ChEMBL document CHEMBL1944509, “Methyl-monofluorination of ibuprofen selectively increases its inhibitory activity toward cyclooxygenase-1 leading to enhanced analgesic activity and reduced gastric damage in vivo” (Bioorg Med Chem Lett, 2011).

Data set [1] is described as follows: Apparent half life in ICR mouse at 10 mg/kg, po. Details: dose 10 mg/kg, route oral. Conditions: in vivo, read-out: t1/2(app) (converted). It counts as ADME, organism-based.
The test system of data set [2] is Mus musculus. The experiment in a line: Ratio of drug level in brain to plasma in ICR mouse at 5 mg/kg, iv.
Data set [3] is described as follows: Apparent volume of distribution in ICR mouse at 5 mg/kg, iv. It counts as ADME, organism-based. Details: dose 5 mg/kg, route intravenous. Conditions: in vivo, read-out: Vz.
Data set [4] in a line: Clearance in ICR mouse at 5 mg/kg, iv. It counts as ADME, organism-based. Details: dose 5 mg/kg, route intravenous. Conditions: in vivo.
Data set [5] concerns Mus musculus. The experiment in a line: Ratio of drug level in brain to plasma in ICR mouse at 10 mg/kg, po.
A short description of data set [6]: Apparent half life in ICR mouse at 5 mg/kg, iv. The class given is ADME, organism-based. Also on record: dose 5 mg/kg, route intravenous. Conditions: in vivo, read-out: t1/2(app) (converted).
For data set [7], the system named is Nucleic Acid. The experiment in a line: Ratio of drug level in brain to plasma in ICR mouse at 10 mg/kg, po after 0.083 hrs by HPLC/MS/MS analysis. The class given is ADME, organism-based. Also on record: dose 10 mg/kg, route oral.
Data set [8] concerns Nucleic Acid. Put plainly: Ratio of drug level in brain to plasma in ICR mouse at 5 mg/kg, iv after 6 hrs by HPLC/MS/MS analysis. Also on record: dose 5 mg/kg, route intravenous. It counts as ADME, organism-based.
Data set [9] concerns Mus musculus. The experiment in a line: Analgesic activity in Swiss albino mouse assessed as inhibition of acetic acid-induced writhing at 30 mg/kg, ig administered 1 hr before acetic acid challenge measured 10 mins post acetic acid challenge. The class given is functional. Conditions: po, route intragastric. The method in brief:
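Male Swiss albino mice (22–24 g), three groups, n = 8; drug suspended in 0.5% CMC given i.g. (0.3 ml/10 g) 1 h before i.p.-unspecified injection of 1% (v/v) acetic acid at 0.1 ml/10 g. Writhes counted for 10 min starting 10 min after acetic acid; activity as percent decrease in writhing versus vehicle control; mean ± SEM, ANOVA then t-test.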
In general terms: An intraperitoneal irritant provokes the stretching counted in writhing tests.

Data set [10] has as its system Nucleic Acid. Put plainly: Ratio of drug level in brain to plasma in ICR mouse at 5 mg/kg, iv after 4 hrs by HPLC/MS/MS analysis. It counts as ADME, organism-based. Details: dose 5 mg/kg, route intravenous.
Data set [11] is described as follows: Drug level in ICR mouse brain at 5 mg/kg, iv after 4 hrs by HPLC/MS/MS analysis. It counts as ADME, organism-based. Details: dose 5 mg/kg, route intravenous. To be noted: read-out: Drug uptake.
In data set [12] the test system is Rattus norvegicus. Put plainly: Gastrointestinal toxicity in Wistar rat assessed as ulcerogenic effect at 100 mg/kg, po measured after 17 hrs post treatment (Rvb =0.50 +/- 0.41). The class given is organism-based. Also on record: dose 100 mg/kg, route oral. Conditions: in vivo. The gist of the method:
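Wistar rats, 150–200 g, eight per group, fasted at least 8 h with water ad libitum. Drug is given orally as a 0.5% CMC suspension at 10 ml/kg; controls get 0.5% CMC. Food is returned after 30 min. At 17 h rats are killed with CO₂ and stomachs removed. Damage score is the summed lesion lengths in mm per rat; mean ± SEM.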

Broadly, the clearance is a measure of how efficiently the substance is removed, as volume per time. Higher therefore signals a high capacity for elimination. Take `CC(C)Cc1ccc([C@H](CF)C(=O)O)cc1`: the half-life in data set [1] was 45 min; in [6], 52.8 min. In addition, the BPR in [2] came to 0.031 mL/g; in data set [5] it was 0.025 mL/g; in [7], 0.027 mL/g. Also, the Vd in [3] is 0.27 L/kg. This molecule also gave a clearance in data set [4] of 3.5 mL/min/kg.

One may read the inhibition in vivo as the share of the control response that was lost under treatment. Consider `CC(C)Cc1ccc([C@H](C)C(=O)O)cc1` [DEXIBUPROFEN], for which the BPR in [8] was determined as 0.059 mL/g; in data set [10] it was 0.044 mL/g. Besides, the inhibition in vivo at 30 mg/kg in data set [9] turned out to be 68.7%. The concentration at 4 h in data set [11] amounted to 41.5 ng/g. For the same molecule, the Activity result in [12] was “Toxic”.
